# High-throughput results from PubChem BioAssay.
# Runt-SMMHC FRET = Runt domain-CBFb-SMMHC interaction inhibition; Q01196+Q13951; Cerulean-Runt/Venus-CBFb-SMMHC FRET ratio 530/480, 1 h; inhibition, % at 20 µM; hit rate 0.74% among 220,000; AID 1434;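 active = mean inhibition across duplicate retests at 20 µM reaching about 50%, limit read from the data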;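 note: inhibitors lower the FRET ratio by blocking Runt binding to CBFb-SMMHC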
# Target sequence (Q01196 whole entry, looked up, the tested form may be a part): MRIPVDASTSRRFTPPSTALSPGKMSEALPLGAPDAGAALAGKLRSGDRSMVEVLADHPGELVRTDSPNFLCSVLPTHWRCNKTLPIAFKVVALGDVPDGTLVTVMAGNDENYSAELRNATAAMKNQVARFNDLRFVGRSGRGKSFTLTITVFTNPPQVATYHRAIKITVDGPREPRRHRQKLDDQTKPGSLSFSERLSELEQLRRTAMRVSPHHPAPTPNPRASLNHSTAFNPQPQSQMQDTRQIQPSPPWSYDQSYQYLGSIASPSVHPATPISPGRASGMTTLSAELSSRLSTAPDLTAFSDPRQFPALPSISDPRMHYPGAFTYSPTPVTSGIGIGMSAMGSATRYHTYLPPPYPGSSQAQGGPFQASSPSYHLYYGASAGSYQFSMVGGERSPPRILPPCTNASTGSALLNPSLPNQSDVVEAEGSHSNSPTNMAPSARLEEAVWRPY
# Target sequence (Q13951 whole entry, looked up, the tested form may be a part): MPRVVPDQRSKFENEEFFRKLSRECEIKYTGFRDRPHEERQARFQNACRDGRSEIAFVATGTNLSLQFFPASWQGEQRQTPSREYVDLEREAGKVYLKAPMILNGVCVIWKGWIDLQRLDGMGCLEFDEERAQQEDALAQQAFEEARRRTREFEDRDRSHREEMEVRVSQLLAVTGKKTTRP
# Runt-CBFb FRET = blocks binding of human RUNX1 Runt domain to CBFb; Q01196+Q13951; Cerulean-Runt/Venus-CBFb FRET ratio 530/480, 1 h; inhibition, % at 20 µM; hit rate 0.46% among 220,000;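 active = inhibition over about 50% at 20 µM in the single-dose screen, limit read from the data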
#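 Doses: 20 µM compound in 1% DMSO | Material: Cerulean-labeled Runt domain protein | Amount: Each fluorescent fusion protein 100 nM | Schedule: Two 1 h room-temperature incubations shielded from light | Measured by: FRET fluorescence | Evaluation: Loss of energy transfer signal | Controls: Unlabeled CBFb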
# RanGTP-Imp inh = disruptors of Ran-importin-beta complex formation – biochemical, FRET, CFP-Ran, YFP-importin-beta, homogeneous, primary screen; inhibition, % (test concentration not listed); hit rate 1.1% among 300,000; cell-free CFP-Ran/YFP-importin-beta FRET ratio;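 active = more than half of the replicate wells show a fall in the fluorescence ratio signal beyond about 16%, limit read from the data, passing the limit was not always enough; inconclusive = exactly half of the replicate wells pass the set limit; inactive = fewer than half of replicates pass the limit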
# Hck Nef HTS = human Hck-Nef kinase inhibition | P08631 | Recombinant Hck-YEEI plus Nef, Z-Lyte FRET kinase assay | inhibition, % at 20 µM | AID 463187 | hit rate 0.68% among 220,000;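 active = Hck-Nef kinase inhibition above about 50%, limit read from the data; inactive = inhibition below that limit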
# Numbers stand for hits; i = inactive; ? = inconclusive; nt = no result shown. Rows were chosen to be rich in hits. Some 1.7% of all compounds tested hit in one or more screens of this group.
SMILES,Runt-SMMHC FRET,Runt-CBFb FRET,RanGTP-Imp inh,Hck Nef HTS
COc1ccc(/C=C2/SC(=O)N(CCC(=O)Nc3ccc(C)cc3)C2=O)cc1OC,i,i,i,i
COc1ccc(NS(=O)(=O)c2ccc(NC(=O)C(CCSC)NC(N)=O)cc2)cc1 (centres undefined),i,i,i,i
CCOc1ccc2c(C)c(Cl)c(=O)oc2c1,i,i,i,i
CCOc1ccc2nc(NCCNC(=S)NCCCN(C)C)c(C#N)cc2c1,92,i,93,i
CCN1CCc2c(C#N)c(N3CCCCC3)nc(NCc3ccccc3)c2C1,i,i,i,i
COc1cc(C2C3=C(CC(C)(C)CC3=O)N(C)C3=C2C(=O)CC(C)(C)C3)ccc1O,nt,nt,i,nt
Cc1ccccc1NC(=O)C1c2cccc[n+]2CC(=O)N1Cc1ccc2c(c1)OCO2 (centres undefined),i,i,i,i
O=C1C=CC(=O)N1c1cccc(-c2ccccc2)c1,73.2,i,i,i
CCCCn1nc(NC(=O)c2cccs2)c2cc3ccccc3nc21,63.4,i,73.5,i
CN(c1ccc(C(=O)N/N=C/c2cccc([N+](=O)[O-])c2)cc1)S(=O)(=O)c1ccccc1,nt,nt,28,nt
C=CCNc1nc(N2CCCCC2)c(C#N)c2c1CN(Cc1ccccc1)CC2,i,i,52,i
COC(=O)C1=CN(c2ccc(F)cc2)C=C(C(=O)OC)C1c1ccc([N+](=O)[O-])cc1,nt,nt,i,nt
CC(=O)CSc1cc(-c2ccccc2)nc2ncnn12,i,i,i,i
Cc1ccc(C(=O)NNc2cc(=O)n(C)c(=O)n2C)cc1C,i,i,28,i
COc1ccc(/C=C2\CCCc3c2nc2ccccc2c3C(=O)OCC(=O)c2c(N)n(C)c(=O)n(C)c2=O)cc1,i,i,i,i
COC(=O)C1=C(C)N(Cc2ccc(C)cc2)C(=O)/C1=C\c1ccc(O)c(OC)c1,i,i,i,i
CCCCC1=CC2=CC(=O)C(C)(OC(=O)c3cnc4ccccc4n3)C(=O)C2=CO1 (centres undefined),i,i,i,65
COc1ccc(/C=C/C(=O)c2ccc(Cl)cc2)c(OC)c1,i,i,20.5,i
Cc1cc(SCC(=O)Nc2c(C)n(C)n(-c3ccccc3)c2=O)n2c(nc3ccccc32)c1C#N,nt,nt,nt,i
CCn1c(SCC(=O)NCCc2ccccc2)nc2sc3c(c2c1=O)CCN(C)C3,i,i,i,i
C=CCNc1nc(N2CCOCC2)c(C#N)c2c1CN(C)CC2,55,i,96,i
CN1CCCc2cc3c(C(F)(F)F)cc(=O)oc3nc21,i,i,132,i
CSCCC(NS(=O)(=O)/C=C/c1ccccc1)C(=O)O (centres undefined),i,i,i,i
COc1ccccc1C1CN(c2ccc(F)cc2F)N=C1c1cccs1 (centres undefined),83,i,i,i
CCOC(=O)/C(C#N)=C1/C=C(C)c2ccccc2N1,91,i,i,i
SMILES,Runt-SMMHC FRET,Runt-CBFb FRET,RanGTP-Imp inh,Hck Nef HTS
O=C(c1nc2ccccn2c1CN1CCCC(O)C1)N1CCN(C2CCCCC2)CC1 (centres undefined),nt,nt,103,nt
COc1cccc(/C=C/C(=C2\C(=O)N(c3ccccc3)N=C2C)c2ccc(Br)cc2)c1OC,nt,nt,nt,i
O=C(O)c1ccccc1-c1nc2ccccc2c(=O)[nH]1,i,i,25,i
COc1ccc(/C=C/C(=O)NC(=S)Nc2cc([N+](=O)[O-])ccc2O)cc1OC,i,i,i,i
O=C(c1cc(-c2ccccc2Cl)nc2ccc(Br)cc12)N1CCN(c2ccccn2)CC1,nt,nt,i,nt
CC12CC3(C)CC(C)(C1)CC(C(=O)NCc1cccnc1)(C2)C3,nt,nt,i,nt
CC(=O)c1sc(N/N=C\c2ccccc2O)nc1C,nt,nt,37.9,i
O=C(NC(=S)Nc1cnc2ccccc2c1)c1ccccc1,i,i,i,139
Oc1c(C=NCc2ccccc2)sc2ccccc12,64,i,?,i
NS(=O)(=O)c1ccc(N=Nc2ccc(O)c3ncccc23)cc1,nt,nt,i,nt
CCN(CC)c1cnn(C/C(=N\OC)c2ccc(Cl)cc2)c(=O)c1Br,i,i,i,i
Nc1[nH]nc2nc3ccccc3cc12,i,i,i,i
COc1c2ccoc2c(OC[C@@H](O)C(C)(C)OC)c2oc(=O)ccc12,84,i,i,i
O=[N+]([O-])c1cccc(C2CC(c3ccccc3)=NN2c2ccccc2)c1 (centres undefined),nt,nt,i,nt
COc1ccc(C)cc1S(=O)(=O)Nc1ccncc1,i,i,13.9,i
CNc1nc(-c2ccccc2)cc(C(F)(F)F)c1C#N,i,i,i,68
CCOc1ccc(NC(=O)CN2C(=O)S/C(=C/c3cccn3C)C2=O)cc1,i,i,16,i
Cc1ccc(C)c(N2CCN(C(=O)c3ccc4nc(N5CCOCC5)sc4c3)CC2)c1,nt,nt,i,nt
O=Cc1cc(N=Nc2cccc(C(=O)O)c2)ccc1O,i,i,i,i
CCOc1ccc2nc(NCCNC(=O)Nc3ccccc3)c(C#N)cc2c1,i,i,86,i
COc1ccc(-c2c(C)c3ccc(OCC(C)=O)cc3oc2=O)cc1,i,i,i,i
Cn1c(NNC(=O)c2cccc3ccccc23)cc(=O)n(C)c1=O,93,i,24,i
Cc1ccc(NC(=O)Cn2sc3nc(C)cc(C)c3c2=O)c(Cl)c1,51,i,i,i
COCCNc1cc(C)nc2c(-c3ccccc3OC)c(C)nn12,i,i,i,i
O=C(NCCN1CCOCC1)c1cc(Sc2ccccc2Cl)nc2ccccc12,i,i,i,i
SMILES,Runt-SMMHC FRET,Runt-CBFb FRET,RanGTP-Imp inh,Hck Nef HTS
COc1ccc(C2CC(c3ccccc3)=NN2c2ccc(S(N)(=O)=O)cc2)cc1 (centres undefined),i,i,i,107.9
CCCN1CCc2c(sc(NC(=S)NC(=O)c3ccccc3)c2C#N)C1,93,i,159,i
Cc1cc2cc(CN(Cc3ccc4c(c3)OCO4)C(=O)c3ccco3)c(=O)[nH]c2cc1C,i,i,i,i
COc1ccc(-c2cc(=O)oc3cc(OC(=O)C4CCCCC4)c(Cl)cc23)cc1,58.5,66.6,20.7,i
O=C1/C(=C/c2ccco2)SC(=S)N1C1CCS(=O)(=O)C1 (centres undefined),i,i,?,i
Cc1ccc(N/C=C2/Sc3ccccc3NC2=O)cc1,i,i,i,i
O=C(c1ccc(Br)cc1)c1coc2ccc(O)cc12,nt,nt,i,nt
O=C(Nc1nc2ccccc2s1)c1cc2c(s1)-c1ccccc1OC2,59,i,37,i
O=C(Nc1cccnc1Cl)c1cc2c(s1)-c1ccccc1OC2,nt,nt,i,nt
CCc1cc(=O)oc2c(C)c(O)c(CN(C)C)cc12,62,i,38,i
CC(=O)CN1Cc2ccccc2/C1=N\C(=O)Nc1ccccc1,i,i,i,i
O=c1[nH]ncc(N/N=C/c2ccccc2)c1Cl,i,i,i,i
O=c1[nH]c(SCc2ccccc2F)nc2ccccc12,i,i,i,i
CN1CCN(c2nc3ccccn3c(=O)c2/C=C(\C#N)S(=O)(=O)c2ccccc2)CC1,i,i,71.6,i
O=[N+]([O-])c1cccc(N=Cc2sc3ccccc3c2O)c1,87,i,i,i
Cc1ccc(O)c(C(CC(=O)NC2CCCCC2)c2ccccc2)c1 (centres undefined),i,i,i,i
Clc1ccc(-c2cn3nc4c(nc3n2)CCCC4)cc1,i,i,70,i
O=C(N1CCOCC1)N1CCc2ccccc21,nt,nt,i,nt
CCCCn1c(SCC(=O)N(C)C2CCS(=O)(=O)C2)nc2cc(S(N)(=O)=O)ccc21 (centres undefined),i,i,i,i
